Results published in PubChem BioAssay AID602174 (The Scripps Research Institute Molecular Screening Center, 2012).

What follows are molecules tested on MCF7 proliferation, sulforhodamine B absorbance (assay: MCF7 cell proliferation modulation, late-stage follow-up, counter-screen for AHR activator project, absorbance (AID 602174)). Settings: at 10 µM.
In short: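 System: MCF7 cells; input: 2,000 MCF7 cells seeded per well; medium: alpha-MEM plus 10% FBS; schedule: 24 h post-seeding before treatment, then 8–10 day compound exposure at 37 °C; technique: SRB absorbance, 490 nm with 650 nm background subtracted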

In order of falling proliferation change:
1. CCOc1ccc(-c2cc(C)n3nc(C(N)=O)cc3n2)cc1  -20.5%
2. Cn1c(C(=O)N2CCC(C(N)=O)CC2)cc2cc(Cl)ccc21  -49.2%
3. COc1ccc(NC(=O)c2cccc3c(Br)cccc23)cc1  -59.5%
4. Cc1csc(SCC(=O)Nc2ccc(Cl)cn2)n1  -63.2%
5. Cc1c(-c2ccn[nH]2)cc(NC(=O)c2ccc(Cl)cc2)c(=O)n1N  -73%
6. Cc1nnc(N2C(=O)c3cccc4c([N+](=O)[O-])ccc(c34)C2=O)s1  -79%
7. CCOC(=O)Cc1cc(-c2ccc(O)cc2)nc2ccc3ccccc3c12  -84.8%
8. Cc1nc(N)nc(Nc2ccc(Cl)cc2)c1Br  -86.8%
9. COc1ccccc1NC(=O)c1ccc(C(=O)Nc2ccccc2OC)nc1  -90.8%
10. Cc1ccc(-c2cc(-c3cccs3)[nH]n2)c(O)c1  -98.1%
